Measured values reported in ChEMBL document CHEMBL3046864, “Synthesis and antifungal activity of a series of N-substituted [2-(2,4-dichlorophenyl)-3-(1,2,4-triazol-1-yl)]propylamines” (J Agric Food Chem, 2007).
Converted amounts (≈) assume the structure as drawn. The source made the active and inactive calls. The rule behind the calls is not given here.

How the values were obtained:
Fusarium graminearum = experiment: Fungicidal activity against Fusarium graminearum assessed as inhibition of radial growth; format: functional, organism-based
Summary of the method: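 The Fusarium isolate came from the IPV collection and was kept on PDA. Radial growth was measured on PDA plates at 100–0.1 mg L-1. Percentage inhibition was taken from the mean difference between treated and control cultures. EC50 came from a probit plot of percentage inhibition against dose.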

Pyrenophora teres = experiment: Fungicidal activity against Pyrenophora teres assessed as inhibition of radial growth; format: functional, organism-based
Summary of the method: (§1)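 Strains from the IPV collection were maintained on potato dextrose agar. Radial growth on PDA was measured at 100–0.1 mg L-1. % inhibition was taken from the mean difference between treated and control cultures relative to control. % inhibition was plotted on a probit scale against dose to give EC50.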

Oculimacula yallundae = experiment: Fungicidal activity against Oculimacula yallundae assessed as inhibition of radial growth; format: functional, organism-based; summary of the method: as §1
Botrytis cinerea = experiment: Fungicidal activity against Botryotinia fuckeliana assessed as inhibition of radial growth; format: functional, organism-based; summary of the method: as §1
Ustilago maydis = experiment: Fungicidal activity against Ustilago maydis ATCC 14826 assessed as inhibition of fungal cell count; format: functional, organism-based; conditions: Mycosarcoma maydis
Summary of the method: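 U. maydis ATCC 14826 broth cultures were grown in Coursen and Sisler broth with compound. Growth was estimated by sporidial cell count at the end of treatment and expressed as % inhibition versus the untreated control.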

Cercospora beticola = experiment: Fungicidal activity against Cercospora beticola assessed as inhibition of radial growth; format: functional, organism-based; summary of the method: as §1
Blumeria graminis = experiment: Antifungal activity against Blumeria graminis f. sp. tritici infected in 125 ug/mL […] assessed as inhibition of wheat powdery mildew disease measured after 10 days post fungal inoculation; format: functional
Phytophthora infestans = experiment: Antifungal activity against Phytophthora infestans infected 125 ug/mL compound pre-treated six-leaves stage tomato plant seedlings assessed as inhibition of disease measured after 7 days post fungal inoculation; format: functional
Summary of the method: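 Preventive application before inoculation. Tomato plants were sprayed with a P. infestans zoosporangia suspension (5 × 10^4 mL-1). Plants were held 24 h at 20 ± 1 °C and 100% RH, then moved to a greenhouse at 23 ± 1 °C and 70 ± 10% RH. Diseased leaf area was scored 7 days after inoculation against nontreated plants to give percentage disease inhibition.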

Puccinia recondita = experiment: Antifungal activity against Puccinia recondita infected 125 ug/mL compound […] assessed as inhibition of wheat brown rust disease measured after 10 days post fungal inoculation; format: functional
[1] = biological target: T1, Squalene monooxygenase (Mycosarcoma maydis) (UniProt A0A0D1C8X8); experiment: Inhibition of squalene epoxidase in Ustilago maydis ATCC 14826 assessed as effect on squalene level at 0.01 to 100 mg/L measured after 18 hr post compound treatment
T1 sequence (whole entry): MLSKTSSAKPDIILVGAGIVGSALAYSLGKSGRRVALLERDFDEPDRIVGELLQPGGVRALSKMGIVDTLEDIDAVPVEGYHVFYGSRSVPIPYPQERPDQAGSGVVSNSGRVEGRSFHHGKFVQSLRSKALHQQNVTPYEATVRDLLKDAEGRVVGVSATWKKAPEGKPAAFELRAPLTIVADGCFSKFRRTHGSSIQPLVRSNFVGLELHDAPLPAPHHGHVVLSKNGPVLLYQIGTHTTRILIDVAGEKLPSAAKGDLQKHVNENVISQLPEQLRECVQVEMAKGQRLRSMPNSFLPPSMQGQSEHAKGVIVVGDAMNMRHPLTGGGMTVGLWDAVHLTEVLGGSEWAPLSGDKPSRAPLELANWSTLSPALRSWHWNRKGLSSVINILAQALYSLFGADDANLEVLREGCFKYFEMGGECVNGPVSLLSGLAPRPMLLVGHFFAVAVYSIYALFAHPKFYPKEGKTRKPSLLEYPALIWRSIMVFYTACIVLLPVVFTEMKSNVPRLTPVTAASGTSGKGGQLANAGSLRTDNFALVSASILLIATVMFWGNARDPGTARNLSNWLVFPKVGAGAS
Summary of the method: (§2)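 U. maydis was grown in Coursen and Sisler broth with compound at 0.01–100 mg L-1 for 18 h. Sporidia were harvested by centrifugation, spiked with dihydrocholesterol as a known-amount standard, and saponified in 20% KOH in 60% ethanol for 1 h at 90 °C. The unsaponifiable fraction, including squalene and 14-methyl sterols, was analysed by capillary GC-FID and GC-MS.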

[2] = biological target: T2, Lanosterol 14-alpha demethylase (Mycosarcoma maydis) (UniProt P49602); experiment: Inhibition of 14alpha-demethylase in Ustilago maydis ATCC 14826 assessed as increase in 14-methyl sterols levels at 0.01 to 100 mg/L measured after 18 hr post compound treatment; summary of the method: as §2
T2 sequence (whole entry): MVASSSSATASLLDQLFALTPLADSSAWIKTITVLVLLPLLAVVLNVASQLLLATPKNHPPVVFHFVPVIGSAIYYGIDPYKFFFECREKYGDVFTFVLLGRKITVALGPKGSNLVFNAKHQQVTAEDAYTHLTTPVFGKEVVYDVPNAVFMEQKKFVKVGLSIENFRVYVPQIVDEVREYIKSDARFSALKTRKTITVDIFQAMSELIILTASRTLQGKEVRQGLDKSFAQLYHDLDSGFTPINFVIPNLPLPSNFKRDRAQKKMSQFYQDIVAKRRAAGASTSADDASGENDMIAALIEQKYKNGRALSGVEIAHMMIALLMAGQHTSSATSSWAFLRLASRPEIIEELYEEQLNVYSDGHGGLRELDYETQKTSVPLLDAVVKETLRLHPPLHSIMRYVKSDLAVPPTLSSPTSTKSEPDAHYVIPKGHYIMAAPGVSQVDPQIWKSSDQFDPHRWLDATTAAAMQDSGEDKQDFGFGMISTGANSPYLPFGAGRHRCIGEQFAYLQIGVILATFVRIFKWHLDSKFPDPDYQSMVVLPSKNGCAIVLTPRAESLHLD

Row | SMILES | EC50 (Fusarium graminearum) | EC50 (Pyrenophora teres) | EC50 (Oculimacula yallundae) | EC50 (Botrytis cinerea) | EC50 (Ustilago maydis) | EC50 (Cercospora beticola) | inhibition (INH) (Blumeria graminis) | inhibition (INH) (Phytophthora infestans) | inhibition (INH) (Puccinia recondita) | inhibition [1] | inhibition [2]
1 | C/C=C/C(=O)NCC(Cn1cncn1)c1ccc(Cl)cc1Cl (centres undefined) | > 100 µg/mL | > 100 µg/mL | > 100 µg/mL | > 100 µg/mL | 20.7 µg/mL (≈ 61 µM) | 60.5 µg/mL (≈ 178 µM) |  |  |  |  | 
2 | O=C(NCC(Cn1cncn1)c1ccc(Cl)cc1Cl)c1ccccc1 (centres undefined) | > 100 µg/mL | 11.5 µg/mL (≈ 30.6 µM) | 80.3 µg/mL (≈ 214 µM) | 100 µg/mL (≈ 266 µM) | 1.9 µg/mL (≈ 5.06 µM) | 2.5 µg/mL (≈ 6.66 µM) |  |  |  |  | 
3 | C=CCNCC(Cn1cncn1)c1ccc(Cl)cc1Cl (centres undefined) | > 100 µg/mL | > 100 µg/mL | 91.3 µg/mL (≈ 293 µM) | > 100 µg/mL | 19.9 µg/mL (≈ 63.9 µM) | 31.7 µg/mL (≈ 102 µM) |  |  |  |  | 
4 | Clc1ccc(C(CNCc2ccccc2)Cn2cncn2)c(Cl)c1 (centres undefined) | > 100 µg/mL | 30.3 µg/mL (≈ 83.9 µM) | 23.4 µg/mL (≈ 64.8 µM) | > 100 µg/mL | 11.3 µg/mL (≈ 31.3 µM) | 2.7 µg/mL (≈ 7.47 µM) |  |  |  |  | 
5 | CC(C)(C)c1ccc(CN(Cc2ccc(C(C)(C)C)cc2)CC(Cn2cncn2)c2ccc(Cl)cc2Cl)cc1 (centres undefined) | > 100 µg/mL | > 100 µg/mL | > 100 µg/mL | > 100 µg/mL | 9 µg/mL (≈ 16 µM) | 7 µg/mL (≈ 12.4 µM) |  |  |  |  | 
6 | C=CCN(CC(Cn1cncn1)c1ccc(Cl)cc1Cl)C1CC1 (centres undefined) | 55 µg/mL (≈ 157 µM) | 3.2 µg/mL (≈ 9.11 µM) | 0.8 µg/mL (≈ 2.28 µM) | 4.4 µg/mL (≈ 12.5 µM) | 0.01 µg/mL (≈ 0.0285 µM) | 0.2 µg/mL (≈ 0.569 µM) |  |  |  |  | 
7 | C#CCN(CC#C)CC(Cn1cncn1)c1ccc(Cl)cc1Cl (centres undefined) | 9 µg/mL (≈ 25.9 µM) | 2.1 µg/mL (≈ 6.05 µM) | 2.8 µg/mL (≈ 8.06 µM) | 4.9 µg/mL (≈ 14.1 µM) | 0.14 µg/mL (≈ 0.403 µM) | 1.1 µg/mL (≈ 3.17 µM) | 35% | 0% | 15% |  | 
8 | CN(C)CC(Cn1cncn1)c1ccc(Cl)cc1Cl (centres undefined) | > 100 µg/mL | 42 µg/mL (≈ 140 µM) | 6.5 µg/mL (≈ 21.7 µM) | 75 µg/mL (≈ 251 µM) | 2.5 µg/mL (≈ 8.36 µM) | 8 µg/mL (≈ 26.7 µM) |  |  |  |  | 
9 | Clc1ccc(C(CN(Cc2ccccc2)Cc2ccccc2)Cn2cncn2)c(Cl)c1 (centres undefined) | > 100 µg/mL | 1.9 µg/mL (≈ 4.21 µM) | 17 µg/mL (≈ 37.7 µM) | 6 µg/mL (≈ 13.3 µM) | 0.09 µg/mL (≈ 0.199 µM) | 4 µg/mL (≈ 8.86 µM) |  |  |  |  | 
10 | Clc1ccc(C(CN(C/C=C/c2ccccc2)C/C=C/c2ccccc2)Cn2cncn2)c(Cl)c1 (centres undefined) | > 100 µg/mL | 6 µg/mL (≈ 11.9 µM) | > 100 µg/mL | > 100 µg/mL | 0.65 µg/mL (≈ 1.29 µM) | 12.5 µg/mL (≈ 24.8 µM) |  |  |  |  | 
11 | NCC(Cn1cncn1)c1ccc(Cl)cc1Cl (centres undefined) | > 100 µg/mL | > 100 µg/mL | > 100 µg/mL | > 100 µg/mL | 70.3 µg/mL (≈ 259 µM) | > 100 µg/mL |  |  |  |  | 
12 | FC(F)C(F)(F)OCC(Cn1cncn1)c1ccc(Cl)cc1Cl (centres undefined) [TETRACONAZOLE] |  |  |  | 0.04 µg/mL (≈ 0.107 µM) |  |  | 100% | 0% | 100% |  | 
13 | C=CCN(CC=C)CC(Cn1cncn1)c1ccc(Cl)cc1Cl (centres undefined) | > 100 µg/mL | 6.5 µg/mL (≈ 18.5 µM) | 3.6 µg/mL (≈ 10.2 µM) | 10 µg/mL (≈ 28.5 µM) | 0.22 µg/mL (≈ 0.626 µM) | 2.6 µg/mL (≈ 7.4 µM) | 30% | 0% | 25% | inactive | Active
14 | Clc1ccc(C(CN(C2CC2)C2CC2)Cn2cncn2)c(Cl)c1 (centres undefined) | 55 µg/mL (≈ 157 µM) | 5.5 µg/mL (≈ 15.7 µM) | 1.2 µg/mL (≈ 3.42 µM) | 7.5 µg/mL (≈ 21.4 µM) | 0.02 µg/mL (≈ 0.0569 µM) | 0.4 µg/mL (≈ 1.14 µM) | 60% | 0% | 10% |  | 
15 | Clc1ccc(C(CNC/C=C/c2ccccc2)Cn2cncn2)c(Cl)c1 (centres undefined) | 26 µg/mL (≈ 67.1 µM) | 12 µg/mL (≈ 31 µM) | 7.5 µg/mL (≈ 19.4 µM) | 42 µg/mL (≈ 108 µM) | 1.4 µg/mL (≈ 3.61 µM) | 2.4 µg/mL (≈ 6.2 µM) | 25% | 0% | 20% |  | 
16 | C#CCNCC(Cn1cncn1)c1ccc(Cl)cc1Cl (centres undefined) | > 100 µg/mL | 38 µg/mL (≈ 123 µM) | 11 µg/mL (≈ 35.6 µM) | 38 µg/mL (≈ 123 µM) | 1.3 µg/mL (≈ 4.2 µM) | 4 µg/mL (≈ 12.9 µM) |  |  |  |  | 
17 | CC(=O)NCC(Cn1cncn1)c1ccc(Cl)cc1Cl (centres undefined) | > 100 µg/mL | > 100 µg/mL | > 100 µg/mL | > 100 µg/mL | 60 µg/mL (≈ 192 µM) | > 100 µg/mL |  |  |  |  | 
